# Reference: ChEMBL document CHEMBL4270599, “Synthesis of a 3'-C-ethynyl-β-d-ribofuranose purine nucleoside library: Discovery of C7-deazapurine analogs as potent antiproliferative nucleosides” (Eur J Med Chem, 2018)
# Assays:
# HOP-92 [1] = assay: Cytotoxicity against human HOP92 cells after 48 hrs by SRB assay; format: functional; conditions: HOP-92, 48 h
# NCI-H460 = assay: Cytotoxicity against human NCI-H460 cells after 48 hrs by SRB assay; format: functional; conditions: NCI-H460, 48 h
# SF-295 [2] = assay: Cytotoxicity against human SF295 cells after 48 hrs by SRB assay; format: functional; conditions: SF-295, 48 h
# NCI/ADR-RES = assay: Cytotoxicity against human NCI-ADR-RES cells after 48 hrs by SRB assay; format: functional
# HOP-92 [3] = assay: Growth inhibition of human HOP92 cells assessed as cell growth at 10^-8 M incubated for 48 hrs by sulforhodamine B assay relative to control; format: functional; conditions: HOP-92, 48 h, read-out: Activity
# HCT-116 = assay: Growth inhibition of human HCT116 cells assessed as cell growth at 10^-8 M incubated for 48 hrs by sulforhodamine B assay relative to control; format: functional; conditions: HCT-116, 48 h, read-out: Activity
# HCT-15 [4] = assay: Growth inhibition of human HCT15 cells assessed as cell growth at 10^-8 M incubated for 48 hrs by sulforhodamine B assay relative to control; format: functional; conditions: HCT-15, 48 h, read-out: Activity
# SF-295 [5] = assay: Growth inhibition of human SF295 cells assessed as cell growth at 10^-8 M incubated for 48 hrs by sulforhodamine B assay relative to control; format: functional; conditions: SF-295, 48 h, read-out: Activity
# U-251 = assay: Growth inhibition of human U251 cells assessed as cell growth at 10^-8 M incubated for 48 hrs by sulforhodamine B assay relative to control; format: functional; conditions: U-251, 48 h, read-out: Activity
# LOX IMVI = assay: Growth inhibition of human LOXIMVI cells assessed as cell growth at 10^-8 M incubated for 48 hrs by sulforhodamine B assay relative to control; format: functional; conditions: read-out: Activity
# Malme-3M = assay: Growth inhibition of human MALME-3M cells assessed as cell growth at 10^-8 M incubated for 48 hrs by sulforhodamine B assay relative to control; format: functional; conditions: read-out: Activity
# UACC-257 [6] = assay: Growth inhibition of human UACC257 cells assessed as cell growth at 10^-8 M incubated for 48 hrs by sulforhodamine B assay relative to control; format: functional; conditions: UACC-257, 48 h, read-out: Activity
# HOP-92 [7] = assay: Growth inhibition of human HOP92 cells assessed as cell growth at 10^-7 M incubated for 48 hrs by sulforhodamine B assay relative to control; format: functional; conditions: HOP-92, 48 h, read-out: Activity
# NCI-H522 = assay: Growth inhibition of human NCI-H522 cells assessed as cell growth at 10^-7 M incubated for 48 hrs by sulforhodamine B assay relative to control; format: functional; conditions: NCI-H522, 48 h, read-out: Activity
# CCRF-CEM = assay: Growth inhibition of human CCRF-CEM cells assessed as cell growth at 10^-6 M incubated for 48 hrs by sulforhodamine B assay relative to control; format: functional; conditions: read-out: Activity
# HOP-92 [8] = assay: Growth inhibition of human HOP92 cells assessed as cell growth at 10^-6 M incubated for 48 hrs by sulforhodamine B assay relative to control; format: functional; conditions: HOP-92, 48 h, read-out: Activity
# HCT-15 [9] = assay: Growth inhibition of human HCT15 cells assessed as cell growth at 10^-6 M incubated for 48 hrs by sulforhodamine B assay relative to control; format: functional; conditions: HCT-15, 48 h, read-out: Activity
# KM12 = assay: Growth inhibition of human KM12 cells assessed as cell growth at 10^-6 M incubated for 48 hrs by sulforhodamine B assay relative to control; format: functional; conditions: KM12, 48 h, read-out: Activity
# SW-620 = assay: Growth inhibition of human SW620 cells assessed as cell growth at 10^-6 M incubated for 48 hrs by sulforhodamine B assay relative to control; format: functional; conditions: SW-620, 48 h, read-out: Activity
# M14 = assay: Growth inhibition of human M14 cells assessed as cell growth at 10^-6 M incubated for 48 hrs by sulforhodamine B assay relative to control; format: functional; conditions: M14, 48 h, read-out: Activity
# SK-MEL-28 = assay: Growth inhibition of human SK-MEL-28 cells assessed as cell growth at 10^-6 M incubated for 48 hrs by sulforhodamine B assay relative to control; format: functional; conditions: SK-MEL-28, 48 h, read-out: Activity
# SK-MEL-5 = assay: Growth inhibition of human SK-MEL-5 cells assessed as cell growth at 10^-6 M incubated for 48 hrs by sulforhodamine B assay relative to control; format: functional; conditions: SK-MEL-5, 48 h, read-out: Activity
# UACC-257 [10] = assay: Growth inhibition of human UACC257 cells assessed as cell growth at 10^-6 M incubated for 48 hrs by sulforhodamine B assay relative to control; format: functional; conditions: UACC-257, 48 h, read-out: Activity
# A498 = assay: Growth inhibition of human A498 cells assessed as cell growth at 10^-6 M incubated for 48 hrs by sulforhodamine B assay relative to control; format: functional; conditions: A498, 48 h, read-out: Activity
# UO-31 = assay: Growth inhibition of human UO31 cells assessed as cell growth at 10^-6 M incubated for 48 hrs by sulforhodamine B assay relative to control; format: functional; conditions: UO-31, 48 h, read-out: Activity
# BT-549 = assay: Growth inhibition of human BT549 cells assessed as cell growth at 10^-6 M incubated for 48 hrs by sulforhodamine B assay relative to control; format: functional; conditions: BT-549, 48 h, read-out: Activity
# HL-60(TB) = assay: Growth inhibition of human HL-60(TB) cells assessed as cell growth at 10^-5 M incubated for 48 hrs by sulforhodamine B assay relative to control; format: functional; conditions: HL-60, 48 h, read-out: Activity
# NCI-H322M = assay: Growth inhibition of human NCI-H322M cells assessed as cell growth at 10^-5 M incubated for 48 hrs by sulforhodamine B assay relative to control; format: functional; conditions: read-out: Activity
# HCT-15 [11] = assay: Growth inhibition of human HCT15 cells assessed as cell growth at 10^-4 M incubated for 48 hrs by sulforhodamine B assay relative to control; format: functional; conditions: HCT-15, 48 h, read-out: Activity
# OVCAR-3 = assay: Growth inhibition of human OVCAR3 cells assessed as cell growth at 10^-4 M incubated for 48 hrs by sulforhodamine B assay relative to control; format: functional; conditions: OVCAR-3, 48 h, read-out: Activity
# HUVEC = assay: Antiproliferative activity against HUVEC cells after 4 days by Coulter counter method; format: cell-based; conditions: Homo sapiens, 96 h
# Method in brief: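 Primary HUVEC, primary HMVEC-d and the HMEC-1 line seeded at 20,000 cells/well in gelatin-coated plates in EC growth medium (EGM2). After overnight incubation, 5-fold compound dilutions added. Cells proliferated four days with compound, then trypsinized and counted by Coulter counter to derive IC₅₀.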
# [12] = read-out: LC50 (the source's name)
# [13] = read-out: pLC50 (the source's name) (converted)
structure (smiles),measurement,setting,value
C#C[C@@]1(O)[C@@H](CO)O[C@@H](n2cc(F)c3c(N)ncnc32)[C@@H]1O,CC50,HOP-92 [1]; [12],> 100000 nM
same,GI50,HOP-92 [1]; read-out: pGI50 (converted),38 nM
same,CC50,NCI-H460; [12],> 100000 nM
same,TGI,NCI-H460; read-out: TGI,10200 nM
same,GI50,NCI-H460; read-out: pGI50 (converted),229 nM
same,TGI,NCI-H460; read-out: pTGI (converted),10200 nM
same,TGI,SF-295 [2]; read-out: TGI,2330 nM
same,GI50,SF-295 [2]; read-out: pGI50 (converted),646 nM
same,CC50,SF-295 [2]; [13],6760 nM
same,TGI,SF-295 [2]; read-out: pTGI (converted),2340 nM
same,TGI,NCI/ADR-RES; read-out: TGI,11300 nM
same,GI50,NCI/ADR-RES; read-out: pGI50 (converted),309 nM
same,CC50,NCI/ADR-RES; [13],> 100000 nM
same,TGI,NCI/ADR-RES; read-out: pTGI (converted),11200 nM
same,growth at 0.01 µM,HOP-92 [3],121%
same,growth at 0.01 µM,HCT-116,98%
same,growth at 0.01 µM,HCT-15 [4],97%
same,growth at 0.01 µM,SF-295 [5],98%
same,growth at 0.01 µM,U-251,97%
same,growth at 0.01 µM,LOX IMVI,96%
same,growth at 0.01 µM,Malme-3M,103%
same,growth at 0.01 µM,UACC-257 [6],91%
same,growth at 0.1 µM,HOP-92 [7],-1%
same,growth at 0.1 µM,NCI-H522,68%
same,growth at 1 µM,CCRF-CEM,23%
same,growth at 1 µM,HOP-92 [8],24%
same,growth at 1 µM,HCT-15 [9],18%
same,growth at 1 µM,KM12,35%
same,growth at 1 µM,SW-620,4%
same,growth at 1 µM,M14,29%
same,growth at 1 µM,SK-MEL-28,72%
same,growth at 1 µM,SK-MEL-5,13%
same,growth at 1 µM,UACC-257 [10],34%
same,growth at 1 µM,A498,43%
same,growth at 1 µM,UO-31,23%
same,growth at 1 µM,BT-549,45%
same,growth at 10 µM,HL-60(TB),-17%
same,growth at 10 µM,NCI-H322M,-17%
same,growth at 100 µM,HCT-15 [11],-33%
same,growth at 100 µM,OVCAR-3,3%
same,IC50,HUVEC,67 nM
